ChEMBL document CHEMBL1128678, “Preparation of 18F-labeled muscarinic agonist with M2 selectivity” (J Med Chem, 1995)
Several values for one entry are separate records, joined by “and”; a condition that tells them apart may be missing. Equal values may be shown once.

Assays:
Rattus norvegicus [1] = assay: In vivo biodistribution in blood after 120 min of administration in rat; type: ADME, organism-based; details: 2 h
In short: (§1)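 [18F] tracer formulated in PBS with under 10% ethanol; 15 μCi given by tail vein to Sprague-Dawley rats (200–250 g). Groups of five sacrificed at 15, 60 or 120 min. Brain dissected into 11 regions, with blood, heart, bone and lung also collected. Tissues weighed and counted, and % ID/g calculated; n = 5 or 6.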

Rattus norvegicus [2] = assay: In vivo biodistribution in blood after 15 min of administration in rat; type: ADME, organism-based; details: 0.25 h; in short: as §1
Rattus norvegicus [3] = assay: In vivo biodistribution in blood after 60 min of administration in rat; type: ADME, organism-based; details: 1 h; in short: as §1
Rattus norvegicus [4] = assay: In vivo biodistribution in blood at 60 min for no inhibitor was co-injected in rat; type: ADME, organism-based; details: 1 h
Rattus norvegicus [5] = assay: In vivo biodistribution in bone after 120 min of administration in rat; type: ADME, organism-based, Bone element; details: 2 h; in short: as §1
Rattus norvegicus [6] = assay: In vivo biodistribution in LT-THAL after 120 min of administration in rat; type: ADME, organism-based; details: 2 h; in short: as §1
Rattus norvegicus [7] = assay: In vivo biodistribution in LT-THAL after 60 min of administration in rat; type: ADME, organism-based; details: 1 h; in short: as §1
Rattus norvegicus [8] = assay: In vivo biodistribution in LT-THAL at 60 min for no inhibitor was co-injected in rat; type: ADME, organism-based; details: 1 h
Rattus norvegicus [9] = assay: In vivo biodistribution in MEDULL after 120 min of administration in rat; type: ADME, organism-based; details: 2 h; in short: as §1
Rattus norvegicus [10] = assay: In vivo biodistribution in MEDULL after 15 min of administration in rat; type: ADME, organism-based; details: 0.25 h; in short: as §1
Rattus norvegicus [11] = assay: In vivo biodistribution in MEDULL after 60 min of administration in rat; type: ADME, organism-based; details: 1 h; in short: as §1
Rattus norvegicus [12] = assay: In vivo biodistribution in PONS after 120 min of administration in rat; type: ADME, organism-based; details: 2 h; in short: as §1
Rattus norvegicus [13] = assay: In vivo biodistribution in PONS after 15 min of administration in rat; type: ADME, organism-based; details: 0.25 h; in short: as §1
Rattus norvegicus [14] = assay: In vivo biodistribution in PONS after 60 min of administration in rat; type: ADME, organism-based; details: 1 h; in short: as §1
Rattus norvegicus [15] = assay: In vivo biodistribution in LT-CTX after 120 min of administration in rat; type: ADME, organism-based; details: 2 h; in short: as §1
Rattus norvegicus [16] = assay: In vivo biodistribution in LT-CTX after 15 min of administration in rat; type: ADME, organism-based; details: 0.25 h; in short: as §1
Rattus norvegicus [17] = assay: In vivo biodistribution in LT-CTX after 60 min of administration in rat; type: ADME, organism-based; details: 1 h; in short: as §1
Rattus norvegicus [18] = assay: In vivo biodistribution in LT-CTX at 60 min for no inhibitor was co-injected in rat; type: ADME, organism-based; details: 1 h
Rattus norvegicus [19] = assay: In vivo biodistribution in LT-HIPP after 120 min of administration in rat; type: ADME, organism-based; details: 2 h; in short: as §1
Rattus norvegicus [20] = assay: In vivo biodistribution in LT-HIPP after 15 min of administration in rat; type: ADME, organism-based; details: 0.25 h; in short: as §1
Rattus norvegicus [21] = assay: In vivo biodistribution in LT-HIPP after 60 min of administration in rat; type: ADME, organism-based; details: 1 h; in short: as §1
Rattus norvegicus [22] = assay: In vivo biodistribution in LT-HIPP at 60 min for no inhibitor was co-injected in rat; type: ADME, organism-based; details: 1 h
Rattus norvegicus [23] = assay: In vivo biodistribution in LT-STR after 120 min of administration in rat; type: ADME, organism-based; details: 2 h; in short: as §1
Rattus norvegicus [24] = assay: In vivo biodistribution in LT-STR after 15 min of administration in rat; type: ADME, organism-based; details: 0.25 h; in short: as §1
Rattus norvegicus [25] = assay: In vivo biodistribution in LT-STR after 60 min of administration in rat; type: ADME, organism-based; details: 1 h; in short: as §1
Rattus norvegicus [26] = assay: In vivo biodistribution in LT-STR at 60 min for no inhibitor was co-injected in rat; type: ADME, organism-based; details: 1 h
Rattus norvegicus [27] = assay: In vivo biodistribution in CBLL after 120 min of administration in rat; type: ADME, organism-based; details: 2 h; in short: as §1
Rattus norvegicus [28] = assay: In vivo biodistribution in CBLL after 15 min of administration in rat; type: ADME, organism-based; details: 0.25 h; in short: as §1
Rattus norvegicus [29] = assay: In vivo biodistribution in CBLL after 60 min of administration in rat; type: ADME, organism-based; details: 1 h; in short: as §1
Rattus norvegicus [30] = assay: In vivo biodistribution in CBLL at 60 min for no inhibitor was co-injected in rat; type: ADME, organism-based; details: 1 h
Rattus norvegicus [31] = assay: In vivo biodistribution in lung after 60 min of administration in rat; type: ADME, organism-based; details: 1 h; in short: as §1
Rattus norvegicus [32] = assay: In vivo biodistribution in lung at 60 min for no inhibitor was co-injected in rat; type: ADME, organism-based; details: 1 h
In short: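 [18F]tracer formulated in phosphate-buffered saline (<10% ethanol), 15 μCi injected via tail vein into Sprague-Dawley rats (200–250 g); no inhibitor co-injected. Animals sacrificed in groups of five at 60 min postinjection. Lung sample collected, weighed, counted for activity, and % ID/g calculated (n = 5 or 6).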

Rattus norvegicus [33] = assay: In vivo biodistribution in heart at 60 min as a function of 5 nM of (R,R) IQNB (inhibitor) in rat; type: ADME, organism-based; details: 1 h
Rattus norvegicus [34] = assay: In vivo biodistribution in heart at 60 min for no inhibitor was co-injected in rat; type: ADME, organism-based; details: 1 h
Rattus norvegicus [35] = assay: In vivo biodistribution in lung after 120 min of administration in rat; type: ADME, organism-based; details: 2 h; in short: as §1
Rattus norvegicus [36] = assay: In vivo biodistribution in lung after 15 min of administration in rat; type: ADME, organism-based; details: 0.25 h; in short: as §1
[37] = In vivo biodistribution in bone at 60 min for no inhibitor was co-injected in rat; type: ADME, organism-based, Bone element; details: 1 h
[38] = In vivo biodistribution in heart after 120 min of administration.; type: ADME, organism-based; details: 2 h; in short: as §1
Rattus norvegicus [39] = assay: In vivo biodistribution in heart after 15 min of administration in rat; type: ADME, organism-based; details: 0.25 h; in short: as §1
Rattus norvegicus [40] = assay: In vivo biodistribution in heart after 60 min of administration in rat; type: ADME, organism-based; details: 1 h; in short: as §1
Rattus norvegicus [41] = assay: In vivo biodistribution in heart at 60 min as a function of 500 nM of (R,S) -fluoromethyl QNB(inhibitor) in rat; type: ADME, organism-based; details: 1 h
Rattus norvegicus [42] = assay: In vivo biodistribution in bone after 15 min of administration in rat; type: ADME, organism-based, Bone element; details: 0.25 h; in short: as §1
Rattus norvegicus [43] = assay: In vivo biodistribution in bone after 60 min of administration in rat; type: ADME, organism-based, Bone element; details: 1 h; in short: as §1
Rattus norvegicus [44] = assay: In vivo biodistribution in LT-CTX at 60 min for no inhibitor was co-injected co-injected in rat; type: ADME, organism-based; details: 1 h
Rattus norvegicus [45] = assay: In vivo biodistribution in MEDULL at 60 min for no inhibitor was co-injected in rat; type: ADME, organism-based; details: 1 h
[46] = target: T1, Muscarinic acetylcholine receptor M2 (Rattus norvegicus, UniProt P10980); assay: In vitro binding affinity towards Muscarinic acetylcholine receptor M2 was determined by measuring its ability to displace [3H]-AF-DX 384 from rat heart membranes; parameters: species or system Membrane
T1 sequence (P10980 whole entry): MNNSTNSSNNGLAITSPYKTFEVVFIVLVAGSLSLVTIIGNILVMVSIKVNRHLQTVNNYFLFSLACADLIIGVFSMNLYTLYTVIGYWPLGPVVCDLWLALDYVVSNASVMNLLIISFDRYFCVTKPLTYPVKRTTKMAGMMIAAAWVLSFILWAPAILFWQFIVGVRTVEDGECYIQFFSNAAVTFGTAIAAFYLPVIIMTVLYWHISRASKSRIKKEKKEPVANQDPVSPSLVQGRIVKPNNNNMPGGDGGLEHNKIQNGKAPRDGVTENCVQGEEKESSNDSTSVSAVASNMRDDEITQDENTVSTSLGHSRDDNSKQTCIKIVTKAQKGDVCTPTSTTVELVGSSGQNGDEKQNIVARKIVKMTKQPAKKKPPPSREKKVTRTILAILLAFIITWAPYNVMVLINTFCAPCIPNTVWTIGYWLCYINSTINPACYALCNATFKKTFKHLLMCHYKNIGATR
In short: (§2)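 Displacement binding performed by NovaScreen. For M1, the tracer was [3H]pirenzepine with bovine striatal membranes. For M2, it was [3H]AF-DX 384 with rat heart membranes. Ki values in nM were calculated by LIGAND analysis.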

[47] = target: T2, Muscarinic acetylcholine receptor M1 (Bos taurus, UniProt Q8WMX0); assay: In vitro binding affinity towards Muscarinic acetylcholine receptor M1 was determined by measuring its ability to displace [3H]pirenzepine from bovine striatal membranes; parameters: species or system Striatum, Membrane; in short: as §2
T2 sequence (Q8WMX0 whole entry): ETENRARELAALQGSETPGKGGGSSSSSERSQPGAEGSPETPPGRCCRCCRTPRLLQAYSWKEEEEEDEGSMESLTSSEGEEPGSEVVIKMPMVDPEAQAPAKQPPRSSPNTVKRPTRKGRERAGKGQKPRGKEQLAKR

[48] = target: Muscarinic acetylcholine receptor M3 (Cavia porcellus, UniProt Q8VH26); assay: In vitro binding affinity towards Muscarinic acetylcholine receptor M3 was determined by measuring its ability to displace [3H]-N-methyl- Scopolamine from guinea pig ileum; type: tissue-based
Chain of Muscarinic acetylcholine receptor M3 (Q8VH26 whole entry): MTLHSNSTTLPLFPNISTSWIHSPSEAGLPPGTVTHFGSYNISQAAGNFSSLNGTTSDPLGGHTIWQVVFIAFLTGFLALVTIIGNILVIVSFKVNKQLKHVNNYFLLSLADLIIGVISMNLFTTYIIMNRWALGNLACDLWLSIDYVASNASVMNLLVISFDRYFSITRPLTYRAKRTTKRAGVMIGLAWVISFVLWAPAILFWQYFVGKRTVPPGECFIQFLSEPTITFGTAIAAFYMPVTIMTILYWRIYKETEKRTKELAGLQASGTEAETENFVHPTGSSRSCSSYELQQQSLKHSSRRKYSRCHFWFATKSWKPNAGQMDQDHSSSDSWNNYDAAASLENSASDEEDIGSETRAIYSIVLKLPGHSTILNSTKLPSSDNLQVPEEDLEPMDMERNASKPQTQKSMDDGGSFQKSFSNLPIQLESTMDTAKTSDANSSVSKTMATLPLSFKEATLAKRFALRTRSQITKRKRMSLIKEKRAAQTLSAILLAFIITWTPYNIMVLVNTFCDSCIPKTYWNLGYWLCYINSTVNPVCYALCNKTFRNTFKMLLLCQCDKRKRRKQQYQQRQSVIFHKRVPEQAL

Compound: CN1CC=C(c2nsnc2SCCC[18F])CC1
- ID/g (Rattus norvegicus [1]): 0.1%
- ID/g (Rattus norvegicus [2]): 0.181%
- ID/g (Rattus norvegicus [3]): 0.124%
- ID/g (Rattus norvegicus [4]): 0.126% and 0.13% and 0.18%
- ID/g (Rattus norvegicus [5]): 0.993%
- ID/g (Rattus norvegicus [6]): 0.153%
- ID/g (Rattus norvegicus [7]): 0.293%
- ID/g (Rattus norvegicus [8]): 0.413% and 0.45% and 0.56%
- ID/g (Rattus norvegicus [9]): 0.226%
- ID/g (Rattus norvegicus [10]): 0.788%
- ID/g (Rattus norvegicus [11]): 0.438%
- ID/g (Rattus norvegicus [12]): 0.238%
- ID/g (Rattus norvegicus [13]): 0.824%
- ID/g (Rattus norvegicus [14]): 0.385%
- ID/g (Rattus norvegicus [15]): 0.139%
- ID/g (Rattus norvegicus [16]): 1.125%
- ID/g (Rattus norvegicus [17]): 0.368%
- ID/g (Rattus norvegicus [18]): 0.484% and 0.52%
- ID/g (Rattus norvegicus [19]): 0.119%
- ID/g (Rattus norvegicus [20]): 0.826%
- ID/g (Rattus norvegicus [21]): 0.363%
- ID/g (Rattus norvegicus [22]): 0.429% and 0.47% and 0.65%
- ID/g (Rattus norvegicus [23]): 0.123%
- ID/g (Rattus norvegicus [24]): 0.861%
- ID/g (Rattus norvegicus [25]): 0.353%
- ID/g (Rattus norvegicus [26]): 0.448% and 0.46% and 0.64%
- ID/g (Rattus norvegicus [27]): 0.154%
- ID/g (Rattus norvegicus [28]): 0.766%
- ID/g (Rattus norvegicus [29]): 0.285%
- ID/g (Rattus norvegicus [30]): 0.382% and 0.44% and 0.47%
- ID/g (Rattus norvegicus [31]): 0.261%
- ID/g (Rattus norvegicus [32]): 0.372%
- ID/g (Rattus norvegicus [33]): 0.13% and 0.43% and 0.49% and 0.46% and 0.44% and 0.54% and 0.63% and 0.42%
- ID/g (Rattus norvegicus [34]): 0.171%
- ID/g (Rattus norvegicus [35]): 0.156%
- ID/g (Rattus norvegicus [36]): 0.871%
- ID/g [37]: 0.501%
- ID/g [38]: 0.096%
- ID/g (Rattus norvegicus [39]): 0.324%
- ID/g (Rattus norvegicus [40]): 0.121%
- ID/g (Rattus norvegicus [41]): 0.17% and 0.44% and 0.43% and 0.39% and 0.48% and 0.56% and 0.61%
- ID/g (Rattus norvegicus [42]): 0.225%
- ID/g (Rattus norvegicus [43]): 0.762%
- ID/g (Rattus norvegicus [44]): 0.7%
- ID/g (Rattus norvegicus [45]): 0.529% and 0.63% and 0.71%

Compound: CCCSc1nsnc1C1=CCN(C)CC1
- Ki [46]: 0.0015 µM
- Ki [47]: 0.023 µM
- Ki [48]: 0.163 µM

Compound: CN1CCC=C(c2nsnc2SCCF)C1
- Ki [46]: 0.0018 µM
- Ki [47]: 0.025 µM
- Ki [48]: > 10 µM
